# According to ChEMBL document CHEMBL1150387, “Development and experimental validation of a docking strategy for the generation of kinase-targeted libraries” (J Med Chem, 2008):
# Biological target: T1, Ephrin type-B receptor 4 (Homo sapiens) (UniProt P54760)
# T1 sequence (whole entry): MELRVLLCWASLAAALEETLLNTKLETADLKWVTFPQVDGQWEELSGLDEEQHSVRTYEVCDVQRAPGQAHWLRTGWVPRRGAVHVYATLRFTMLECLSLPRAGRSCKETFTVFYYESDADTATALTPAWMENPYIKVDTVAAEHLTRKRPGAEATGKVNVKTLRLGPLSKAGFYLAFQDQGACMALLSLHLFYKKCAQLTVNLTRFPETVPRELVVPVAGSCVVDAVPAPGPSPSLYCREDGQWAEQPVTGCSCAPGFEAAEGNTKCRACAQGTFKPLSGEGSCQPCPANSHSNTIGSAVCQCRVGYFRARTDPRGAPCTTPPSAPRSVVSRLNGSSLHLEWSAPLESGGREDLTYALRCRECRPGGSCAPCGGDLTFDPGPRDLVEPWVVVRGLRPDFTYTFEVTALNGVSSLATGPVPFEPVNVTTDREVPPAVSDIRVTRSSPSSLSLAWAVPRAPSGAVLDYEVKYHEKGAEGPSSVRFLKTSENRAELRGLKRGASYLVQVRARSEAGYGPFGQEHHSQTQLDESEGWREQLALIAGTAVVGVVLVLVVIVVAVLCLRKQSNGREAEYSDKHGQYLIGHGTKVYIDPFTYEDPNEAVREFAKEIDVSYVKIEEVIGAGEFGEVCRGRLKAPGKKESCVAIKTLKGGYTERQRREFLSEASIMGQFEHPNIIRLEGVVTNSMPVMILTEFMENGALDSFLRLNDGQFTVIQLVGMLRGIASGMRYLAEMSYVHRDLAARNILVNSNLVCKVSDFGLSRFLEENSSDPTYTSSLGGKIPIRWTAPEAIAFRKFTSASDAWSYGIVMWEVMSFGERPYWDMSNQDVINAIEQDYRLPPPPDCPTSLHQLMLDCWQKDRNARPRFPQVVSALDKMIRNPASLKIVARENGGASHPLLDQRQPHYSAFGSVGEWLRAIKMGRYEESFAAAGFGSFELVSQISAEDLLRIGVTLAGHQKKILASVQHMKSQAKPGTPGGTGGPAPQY
# Experiment: Inhibition of EphB4 at 10 uM by HTRF assay relative to control
# Procedure, shortened: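 HTRF kinase assay, one panel of kinases. Inhibitor stock 50 µM in 100% DMSO; tested at 10 µM. ATP and substrate at final levels near Km. Final buffer: 50 mM Hepes/NaOH pH 7.4, 40 µM Na3VO4, 0.005% Tween-20, 1 mM DTT, MnCl2 or MgCl2 at kinase-dependent levels. Started by adding ATP/substrate. Reaction run at room temperature, time varied by kinase. Detection mix in 50 mM Hepes pH 7.4, 0.1% BSA, 150 mM KF, incubated ≥1 h at room temperature. Activity expressed as % of uninhibited control; n=2.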
row,Compound,inhibition [%]
1,Cc1cccc(Nc2nccc3c2CN(C(=O)c2cc(C)n(C)c2C)CC3)c1,0
2,Cc1cccc(N(C)c2cc(Nc3cccc(C(=O)N4CCCC5CCCCC54)c3)ncn2)c1 (configuration not stated),0
3,Cc1cccc(N(C)c2cc(Nc3cccc(C(=O)N(C)CCc4ccccn4)c3)ncn2)c1,0
4,O=C(COc1ccccc1)N1CCN(c2nccc(Nc3ccc4ncsc4c3)n2)CC1,0
5,Cc1cccc(Oc2ccnc(N3CCN(CC(=O)Nc4cccc5c4CCCC5)CC3)n2)c1,0
6,O=C(NCc1cccnc1)c1cccc(-c2ccc(Nc3ccc4ncsc4c3)nn2)c1,0
7,Cc1cccc(Nc2cc(Nc3cccc(C(=O)N(CC(C)O)CC(C)O)c3)ncn2)c1 (configuration not stated),0
8,Cc1cccc(Oc2ccnc(N3CCN(C(=O)c4c(C)noc4C)CC3)n2)c1,0
9,Cc1cccc(CN2CCN(c3cc(N(C)c4cccc(C)c4)ncn3)CC2)c1,0
10,COc1cccc(Nc2cc(N3CCC[C@H]3C(=O)NCCc3ccc(O)cc3)nc(N)n2)c1,0
11,Cc1cccc(Nc2nccc(Nc3cccc(C(=O)N(C)CCc4ccccn4)c3)n2)c1,5
12,O=C(CN1CCN(c2ncnc3c2CN(Cc2ccccc2)CC3)CC1)Nc1cc(F)ccc1F,0
13,O=C(C1CCN(c2nccc(Nc3ccccc3)n2)CC1)N1CC[C@@H](O)C1,0
14,Nc1nc(Nc2ccc3ncsc3c2)cc(N2CCC[C@H]2C(=O)NCCc2cccc(I)c2)n1,0
15,Cc1cccc(N(C)c2cc(Nc3ccc(CC(=O)Nc4ccc5ncsc5c4)cc3)ncn2)c1,0
16,CC(=O)CCCCC(=O)N1CCN(c2nccc(Oc3cccc(C)c3)n2)CC1,0
17,Cc1cccc(N(C)c2cc(N3CCN(CC(=O)Nc4nc(-c5ccccc5)cs4)CC3)ncn2)c1,0
18,Cc1cccc(N(C)c2cc(N3CCN(C(=O)Cc4c[nH]c5ccccc45)CC3)ncn2)c1,0
19,Cc1cccc(Nc2ncnc3c2CN(C(=O)c2ccc(N(C)C)c4ccccc24)CC3)c1,0
20,O=C(NC[C@@H]1CCCO1)c1cccc(Nc2nccc(Nc3ccc4ncsc4c3)n2)c1,57
21,O=C(c1nc(SCc2ccc(Cl)cc2)n2ccccc12)N1CCN(c2ncnc3c2CN(Cc2ccccc2)CC3)CC1,0
22,Nc1nc(Nc2ccc3ncsc3c2)cc(N2CCC[C@H]2C(=O)N[C@@H](CO)c2ccccc2)n1,0
23,Cc1cccc(Oc2ccnc(N3CCC[C@H]3C(=O)NCCCn3ccnc3)n2)c1,0
24,CN(CCCn1ccnc1)C(=O)[C@@H]1CCCN1c1nccc(Nc2ccccc2)n1,0
25,Cc1cc(C(=O)N2CCN(c3ncnc4c3CN(Cc3ccccc3)CC4)CC2)c(C)n1C,0
26,Nc1nc(N2CCOCC2)cc(N2CCC(C(=O)NCCc3ccc(O)cc3)CC2)n1,0
27,Cc1cccc(N(C)c2cc(Nc3cccc(C(=O)NCc4ccncc4)c3)ncn2)c1,0

# Further lines, results first:
row,inhibition [%],Compound
1,0,O=C(NC1Cc2ccccc2C1)c1cccc(Nc2ccnc(N3CCN(c4ccccc4)CC3)n2)c1
2,0,Cc1ccc(CN2CCN(c3nccc(C(C#N)c4ccccn4)n3)CC2)cc1 (configuration not stated)
3,0,Nc1nc(Nc2ccc(C(=O)NCCc3ccncc3)cc2)cc(N2CCOCC2)n1
4,0,Cc1cccc(N(C)c2cc(Nc3cccc(C(=O)N(CC(C)C)CC(C)C)c3)ncn2)c1
5,0,CN(C)c1ccc(C(=O)N2CCN(c3ncnc4c3CN(Cc3ccccc3)CC4)CC2)c2ccccc12
6,4,Cc1cccc(N(C)c2cc(Nc3cccc(C(=O)NCc4ccc(N(C)C)cc4)c3)ncn2)c1
7,0,Cc1cccc(Nc2nccc(Nc3cccc(C(=O)NCc4ccc(N(C)C)cc4)c3)n2)c1
8,0,COc1cccc(Nc2cc(Nc3cccc(C(=O)N(C)CCc4ccccn4)c3)nc(N)n2)c1
9,0,COC[C@@H]1CCCN1C(=O)C1CCCN1c1cc(Nc2cccc(Br)c2)ncn1 (some centres not stated)
10,0,CN(C)CC(C)(C)CNC(=O)[C@@H]1CCCN1c1nccc(Nc2ccccc2)n1
11,0,Nc1nc(Nc2ccccc2)cc(N2CCC(C(=O)NCCc3ccccn3)CC2)n1
12,0,Cc1cccc(N(C)c2cc(Nc3cccc(C(=O)NCCCn4ccnc4)c3)ncn2)c1
13,0,COc1ccc(-c2noc(CN3CCN(c4cc(Nc5cccc(O)c5)ncn4)CC3)n2)cc1
14,0,Nc1nc(N2CCOCC2)cc(N2CCC(C(=O)NCc3cccs3)CC2)n1
15,17,CN(CCc1ccccn1)C(=O)c1cccc(Nc2nccc(Nc3ccc4ncsc4c3)n2)c1
16,0,CN(C)CC(C)(C)CNC(=O)C1CCN(c2cc(N3CCOCC3)nc(N)n2)CC1
17,0,O=C(NCc1ccncc1)c1cccc(Nc2cc(Nc3cccc(Br)c3)ncn2)c1
18,18,CN(C)CC(C)(C)CNC(=O)c1cccc(Nc2nccc(Nc3ccc4ncsc4c3)n2)c1
19,0,COC(=O)C(CO)NC(=O)[C@@H]1CCCN1c1nccc(Oc2cccc(C)c2)n1 (some centres not stated)
20,0,CC(=O)N1CCN(C(=O)c2cccc(Nc3cc(N(C)c4cccc(C)c4)ncn3)c2)CC1
21,0,COc1cccc(Nc2cc(Nc3cccc(C(=O)NCCCn4ccnc4)c3)nc(N)n2)c1
22,0,Cc1cccc(Oc2ccnc(N3CCC[C@H]3C(=O)NCc3cccnc3)n2)c1
23,0,O=C(NCCc1ccc(O)cc1)c1cccc(Nc2nccc(Nc3ccc4ncsc4c3)n2)c1
24,0,Clc1ccc2sc(CN3CCN(c4ncnc5c4CN(Cc4ccccc4)CC5)CC3)cc2c1
25,0,COC[C@@H]1CCCN1C(=O)[C@@H]1CCCN1c1nccc(Nc2ccccc2)n1
26,0,O=C(c1nc(SCc2ccc(Cl)cc2)n2ccccc12)N1CCN(c2cc(Nc3cccc(Br)c3)ncn2)CC1
27,0,COc1ccc(NC(=O)Cc2ccc(Nc3cc(N(C)c4cccc(C)c4)ncn3)cc2)cn1
28,0,COc1cccc(Nc2cc(N3CCC[C@H]3C(=O)NCCN3CCCCC3)nc(N)n2)c1
29,0,COC[C@@H]1CCCN1C(=O)[C@@H]1CCCN1c1cc(Nc2cccc(OC)c2)nc(N)n1
30,0,CN(CCc1ccccn1)C(=O)[C@@H]1CCCN1c1nccc(Nc2ccccc2)n1
